ChEMBL document CHEMBL1135143, “Discovery and evaluation of N-(triazin-1,3,5-yl) phenylalanine derivatives as VLA-4 integrin antagonists” (Bioorg Med Chem Lett, 2002)

Legend:
[1] = Compound was evaluated for rate of clearance by using IPRL (Isolated Perfused Rat Liver); type: ADME
[2] = target: T1, Integrin alpha-4/beta-1 (Homo sapiens, UniProt P05556+P13612); test: Inhibition of VLA-4 from HL60 lysate in a protein-based ligand binding assay.
Method in brief: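 Compounds titrated into two-domain VCAM-Fc-Ig solution, then added to VLA-4-coated wells; TBS, 1% BSA, 1 mM MnCl2, 0.1% Tween, 2 h room temperature. After washing, bound VCAM detected with peroxidase-coupled anti-human Fc.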

[3] = target: T1, Integrin alpha-4/beta-1; test: Inhibition of VLA-4 expressed in Jurkat cell line, in a cell-based adhesion assay.
Method in brief: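 VLA-4-expressing Jurkat cells incubated 30 min at 37 °C with test compound on plates carrying human two-domain VCAM-1-Fc captured by anti-human Fc; after washing, adherent cells stained with Rose Bengal.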

T1 sequence (P05556 whole entry): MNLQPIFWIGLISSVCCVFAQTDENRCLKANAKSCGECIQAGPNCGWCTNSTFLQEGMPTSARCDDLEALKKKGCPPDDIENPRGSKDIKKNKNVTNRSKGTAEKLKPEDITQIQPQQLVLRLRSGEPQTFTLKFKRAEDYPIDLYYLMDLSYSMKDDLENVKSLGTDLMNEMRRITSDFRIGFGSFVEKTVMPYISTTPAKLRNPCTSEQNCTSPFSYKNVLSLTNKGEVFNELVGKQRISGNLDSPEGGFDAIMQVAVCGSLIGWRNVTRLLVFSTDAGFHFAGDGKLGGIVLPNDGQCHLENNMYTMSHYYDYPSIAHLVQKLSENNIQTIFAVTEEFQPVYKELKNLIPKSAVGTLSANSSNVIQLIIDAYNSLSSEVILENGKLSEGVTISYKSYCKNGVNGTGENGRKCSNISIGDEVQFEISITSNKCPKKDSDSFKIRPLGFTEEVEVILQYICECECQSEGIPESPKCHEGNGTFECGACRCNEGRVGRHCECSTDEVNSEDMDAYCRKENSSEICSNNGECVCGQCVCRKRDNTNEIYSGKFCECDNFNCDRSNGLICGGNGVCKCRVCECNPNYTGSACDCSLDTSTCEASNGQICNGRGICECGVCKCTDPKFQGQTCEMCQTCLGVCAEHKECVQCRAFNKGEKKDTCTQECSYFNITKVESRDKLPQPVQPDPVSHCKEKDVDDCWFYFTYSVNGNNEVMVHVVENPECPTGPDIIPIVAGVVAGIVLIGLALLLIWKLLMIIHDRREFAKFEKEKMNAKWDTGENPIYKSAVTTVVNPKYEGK
T1 sequence (P13612 whole entry): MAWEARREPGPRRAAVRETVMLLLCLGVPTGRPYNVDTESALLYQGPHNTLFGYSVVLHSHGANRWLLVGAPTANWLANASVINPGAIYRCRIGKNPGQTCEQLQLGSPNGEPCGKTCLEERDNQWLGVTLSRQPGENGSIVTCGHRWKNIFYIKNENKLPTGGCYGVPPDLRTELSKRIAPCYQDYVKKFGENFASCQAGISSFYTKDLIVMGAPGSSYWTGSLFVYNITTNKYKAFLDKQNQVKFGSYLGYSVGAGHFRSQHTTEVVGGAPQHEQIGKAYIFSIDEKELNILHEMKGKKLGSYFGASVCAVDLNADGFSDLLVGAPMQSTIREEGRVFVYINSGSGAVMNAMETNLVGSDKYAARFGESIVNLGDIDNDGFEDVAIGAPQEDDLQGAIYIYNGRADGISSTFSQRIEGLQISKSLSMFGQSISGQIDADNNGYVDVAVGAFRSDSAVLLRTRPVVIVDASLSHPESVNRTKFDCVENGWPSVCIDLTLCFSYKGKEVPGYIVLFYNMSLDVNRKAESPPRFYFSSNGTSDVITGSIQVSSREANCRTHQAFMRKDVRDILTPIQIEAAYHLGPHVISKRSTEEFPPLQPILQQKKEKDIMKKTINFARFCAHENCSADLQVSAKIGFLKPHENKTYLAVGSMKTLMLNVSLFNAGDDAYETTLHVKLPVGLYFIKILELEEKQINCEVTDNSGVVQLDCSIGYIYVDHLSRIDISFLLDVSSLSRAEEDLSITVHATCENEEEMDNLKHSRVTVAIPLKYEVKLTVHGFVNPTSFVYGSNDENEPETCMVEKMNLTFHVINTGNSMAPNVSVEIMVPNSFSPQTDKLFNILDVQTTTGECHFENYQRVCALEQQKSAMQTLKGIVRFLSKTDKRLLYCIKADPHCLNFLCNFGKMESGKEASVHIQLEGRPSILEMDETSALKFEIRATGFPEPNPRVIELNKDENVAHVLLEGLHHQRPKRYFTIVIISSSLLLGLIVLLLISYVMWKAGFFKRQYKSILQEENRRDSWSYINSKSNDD

Row | k el [1] [s⁻¹] | IC50 [2] [nM] | IC50 [3] [nM] | Structure (SMILES)
1 | 0.000306 | 16 | 590 | COc1nc(N[C@@H](Cc2ccc(NC(=O)c3c(Cl)cncc3Cl)cc2)C(=O)O)nc(N(C)C)n1
2 | 5.56e-05 | 50 | 740 | CCCOc1nc(N[C@@H](Cc2ccc(NC(=O)c3c(Cl)cncc3Cl)cc2)C(=O)O)nc(OCCC)n1
3 | 0.000611 | 1500 | – | COc1nc(N[C@@H](Cc2ccc(OCc3c(Cl)cccc3Cl)cc2)C(=O)O)nc(OC)n1
4 | – | 14 | 510 | COc1nc(N[C@@H](Cc2ccc(NC(=O)c3c(Cl)cncc3Cl)cc2)C(=O)O)nc(N2CCOCC2)n1
5 | 0.000194 | 30 | 4000 | COc1nc(N[C@@H](Cc2ccc(NC(=O)c3c(Cl)cccc3Cl)cc2)C(=O)O)nc(OC)n1
6 | 0.00108 | 0.9 | 0.5 | O=C(Nc1ccc(C[C@H](NC(=O)c2c(Cl)cncc2Cl)C(=O)O)cc1)c1c(Cl)cncc1Cl
7 | 0.00103 | 0.6 | 0.5 | CC(=O)N1CSC[C@@H]1C(=O)N[C@@H](Cc1ccc(NC(=O)c2c(Cl)cncc2Cl)cc1)C(=O)O
8 | 0.000583 | – | – | O=C(Nc1ccc(C[C@H](Nc2cc(Cl)ncn2)C(=O)O)cc1)c1c(Cl)cncc1Cl
9 | 0.000278 | – | – | O=C(Nc1ccc(C[C@H](Nc2ccc([N+](=O)[O-])cn2)C(=O)O)cc1)c1c(Cl)cncc1Cl
10 | 0.000583 | 25 | 1000 | COc1nc(N[C@@H](Cc2ccc(NC(=O)c3c(Cl)cncc3Cl)cc2)C(=O)O)nc(N2CCNCC2)n1
11 | – | 5500 | – | COc1nc(N[C@@H](Cc2ccc(N(C)C(=O)c3c(Cl)cncc3Cl)cc2)C(=O)O)nc(OC)n1
12 | 0.000306 | 8 | 900 | COc1nc(N[C@@H](Cc2ccc(NC(=O)c3c(Cl)cncc3Cl)cc2)C(=O)O)nc(OC)n1
13 | 0.0005 | 7 | 320 | COc1nc(NCCO)nc(N[C@@H](Cc2ccc(NC(=O)c3c(Cl)cncc3Cl)cc2)C(=O)O)n1
14 | 0.000167 | 30 | 320 | COc1nc(N[C@@H](Cc2ccc(NC(=O)c3c(Cl)cncc3Cl)cc2)C(=O)O)nc(Oc2ccccc2)n1
15 | – | 70 | 1620 | CCN(CC)c1nc(N[C@@H](Cc2ccc(NC(=O)c3c(Cl)cncc3Cl)cc2)C(=O)O)nc(OC)n1
16 | 0.000167 | 50 | 4600 | COc1nc(N[C@@H](Cc2ccc(NC(=O)c3c(F)cccc3C(F)(F)F)cc2)C(=O)O)nc(OC)n1
17 | 0.000583 | 6 | 240 | COc1nc(N[C@@H](Cc2ccc(NC(=O)c3c(Cl)cncc3Cl)cc2)C(=O)O)nc(N2CCC(C(=O)O)CC2)n1
18 | 0.000639 | 45 | 300 | CCCOc1nc(N[C@@H](Cc2ccc(NC(=O)c3c(Cl)cncc3Cl)cc2)C(=O)O)nc(OC)n1
19 | 0.000667 | 25 | 740 | CCCNc1nc(N[C@@H](Cc2ccc(NC(=O)c3c(Cl)cncc3Cl)cc2)C(=O)O)nc(OC)n1
